According to ChEMBL document CHEMBL2046370, “Beta-carboline alkaloids derived from the ascidian Synoicum sp” (Bioorg Med Chem, 2012):
Converted amounts (≈) assume the structure as drawn.

Legend:
[1] = biological target: Isocitrate lyase (Candida albicans, UniProt Q9P8Q7); assay: Inhibition of Candida albicans recombinant ICL assessed as formation of glyoxylate phenylhydrazone by spectrophotometry
Method in brief: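 Recombinant enzyme assayed spectrophotometrically with isocitrate and phenylhydrazine present. Absorbance at 324 nm was monitored for glyoxylate phenylhydrazone formation, and IC50 was determined.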

[2] = tested on: Trichophyton rubrum; assay: Antifungal activity against Trichophyton rubrum IFO 9185 after 48 to 72 hrs; format: functional
[3] = tested on: Candida albicans; assay: Antifungal activity against Candida albicans ATCC 10231 after 48 to 72 hrs; format: functional
[4] = tested on: Aspergillus fumigatus; assay: Antifungal activity against Aspergillus fumigatus HIC 6094 after 48 to 72 hrs; format: functional
[5] = tested on: Trichophyton mentagrophytes; assay: Antifungal activity against Trichophyton mentagrophytes IFO 40996 after 48 to 72 hrs; format: functional
[6] = tested on: Micrococcus luteus; assay: Antibacterial activity against Micrococcus luteus IFC 12708 after 24 hrs; format: functional; conditions: IFC 12708, 24 h
[7] = tested on: Escherichia coli; assay: Antibacterial activity against Escherichia coli ATCC 35270 after 24 hrs; format: functional; conditions: ATCC 35270, 24 h
[8] = tested on: Staphylococcus aureus; assay: Antibacterial activity against Staphylococcus aureus ATCC 6538p after 24 hrs; format: functional
[9] = tested on: Proteus vulgaris; assay: Antibacterial activity against Proteus vulgaris ATCC 3851 after 24 hrs; format: functional; conditions: ATCC 3851, 24 h
[10] = tested on: Salmonella typhimurium; assay: Antibacterial activity against Salmonella typhimurium ATCC 14028 after 24 hrs; format: functional, Salmonella enterica subsp. enterica serovar Typhimurium; conditions: Salmonella enterica, ATCC 14028, 24 h
[11] = tested on: Bacillus subtilis; assay: Antibacterial activity against Bacillus subtilis ATCC 6633 after 24 hrs; format: functional; conditions: ATCC 6633, 24 h
[12] = tested on: A549; assay: Cytotoxicity against human A549 cells by MTT assay; format: functional; conditions: read-out: LC50 (the source's name)
[13] = biological target: T1, Sortase A (Staphylococcus aureus, UniProt Q9S446); assay: Inhibition of Staphylococcus aureus ATCC 6538p recombinant SrtA; parameters: species or system ATCC 6538p r
T1 sequence (Q9S446 whole entry): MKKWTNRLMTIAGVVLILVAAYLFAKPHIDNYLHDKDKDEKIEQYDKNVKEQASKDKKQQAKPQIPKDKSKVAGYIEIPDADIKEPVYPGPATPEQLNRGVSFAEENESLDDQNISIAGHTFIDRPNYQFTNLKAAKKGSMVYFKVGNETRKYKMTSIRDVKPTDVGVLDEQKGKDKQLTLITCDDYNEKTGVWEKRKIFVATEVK

[14] = Inhibition of porcine cerebral cortex Na+/K+ ATPase assessed as formation of fluorescent 3-O-methylfluorescein from 3-O-methylfluorescein phosphate by fluorometry; format: tissue-based, Sus scrofa

Sequence of Isocitrate lyase (Q9P8Q7 whole entry): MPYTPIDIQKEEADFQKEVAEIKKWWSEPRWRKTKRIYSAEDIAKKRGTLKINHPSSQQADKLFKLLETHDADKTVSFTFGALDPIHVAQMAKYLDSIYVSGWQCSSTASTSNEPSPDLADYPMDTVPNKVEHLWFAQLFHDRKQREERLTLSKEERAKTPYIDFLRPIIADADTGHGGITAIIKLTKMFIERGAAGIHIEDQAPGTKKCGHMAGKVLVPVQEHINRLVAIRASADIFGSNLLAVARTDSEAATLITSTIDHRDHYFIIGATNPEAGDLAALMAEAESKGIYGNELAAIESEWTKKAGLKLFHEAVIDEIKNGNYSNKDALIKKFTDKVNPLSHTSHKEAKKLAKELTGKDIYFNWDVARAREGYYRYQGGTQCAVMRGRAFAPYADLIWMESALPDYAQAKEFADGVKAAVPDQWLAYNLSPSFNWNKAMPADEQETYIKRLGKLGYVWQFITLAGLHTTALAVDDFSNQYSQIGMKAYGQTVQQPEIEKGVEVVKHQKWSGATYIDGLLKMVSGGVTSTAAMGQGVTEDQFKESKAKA

| Compound | IC50 [1] | MIC [2] | MIC [3] | MIC [4] | MIC [5] | MIC [6] | MIC [7] | MIC [8] | MIC [9] | MIC [10] | MIC [11] | CC50 [12] | IC50 [13] | IC50 [14] |
| --- | --- | --- | --- | --- | --- | --- | --- | --- | --- | --- | --- | --- | --- | --- |
| O=C(O)CC[N+](=O)[O-] | 38.6 µM | – | – | – | – | – | – | – | – | – | – | – | – | – |
| C[C@@H]1[C@H](O)[C@@H](C)/C=C/C=C/C=C/C=C/C=C/C=C/C=C/[C@H](O[C@@H]2O[C@H](C)[C@@H](O)[C@H](N)[C@@H]2O)C[C@@H]2O[C@](O)(C[C@@H](O)C[C@@H](O)[C@H](O)CC[C@@H](O)C[C@@H](O)CC(=O)O[C@H]1C)C[C@H](O)[C@H]2C(=O)O [AMPHOTERICIN B] | – | 0.78 µg/mL (≈ 0.844 µM) | 0.39 µg/mL (≈ 0.422 µM) | 0.78 µg/mL (≈ 0.844 µM) | 0.39 µg/mL (≈ 0.422 µM) | – | – | – | – | – | – | – | – | – |
| CC1(C)S[C@@H]2[C@H](NC(=O)[C@H](N)c3ccccc3)C(=O)N2[C@H]1C(=O)O [AMPICILLIN] | – | – | – | – | – | 0.39 µg/mL (≈ 1.12 µM) | 6.25 µg/mL (≈ 17.9 µM) | 0.39 µg/mL (≈ 1.12 µM) | 0.39 µg/mL (≈ 1.12 µM) | 0.78 µg/mL (≈ 2.23 µM) | 0.78 µg/mL (≈ 2.23 µM) | – | – | – |
| COc1cccc2c1C(=O)c1c(O)c3c(c(O)c1C2=O)C[C@@](O)(C(=O)CO)C[C@@H]3O[C@H]1C[C@H](N)[C@H](O)[C@H](C)O1 [DOXORUBICIN] | – | – | – | – | – | – | – | – | – | – | – | 3.3 µM | – | – |
| O=C(c1ccc(O)cc1)c1nccc2c1[nH]c1ccccc12 [EUDISTOMIN Y1] | 48.2 µM | 50 µg/mL (≈ 173 µM) | 50 µg/mL (≈ 173 µM) | 50 µg/mL (≈ 173 µM) | 100 µg/mL (≈ 347 µM) | > 100 µg/mL | > 100 µg/mL | > 100 µg/mL | > 100 µg/mL | > 100 µg/mL | > 100 µg/mL | 59 µM | > 347 µM | – |
| O=C(c1ccc(O)cc1)c1nccc2c1[nH]c1ccc(Br)cc12 [EUDISTOMIN Y2] | 50.2 µM | > 100 µg/mL | 6.25 µg/mL (≈ 17 µM) | > 100 µg/mL | > 100 µg/mL | 25 µg/mL (≈ 68.1 µM) | > 100 µg/mL | 50 µg/mL (≈ 136 µM) | 25 µg/mL (≈ 68.1 µM) | 50 µg/mL (≈ 136 µM) | 25 µg/mL (≈ 68.1 µM) | 65.6 µM | > 272 µM | 209 µM |
| O=C(c1ccc(O)c(Br)c1)c1nccc2c1[nH]c1ccccc12 [EUDISTOMIN Y3] | > 272 µM | > 100 µg/mL | > 100 µg/mL | > 100 µg/mL | > 100 µg/mL | 12.5 µg/mL (≈ 34 µM) | 100 µg/mL (≈ 272 µM) | 12.5 µg/mL (≈ 34 µM) | 6.25 µg/mL (≈ 17 µM) | 6.25 µg/mL (≈ 17 µM) | 12.5 µg/mL (≈ 34 µM) | 253 µM | > 272 µM | 22.5 µM |
| O=C(c1ccc(O)c(Br)c1)c1nccc2c1[nH]c1ccc(Br)cc12 [EUDISTOMIN Y4] | – | > 100 µg/mL | > 100 µg/mL | > 100 µg/mL | > 100 µg/mL | 1.56 µg/mL (≈ 3.5 µM) | 50 µg/mL (≈ 112 µM) | 3.12 µg/mL (≈ 7.01 µM) | 0.39 µg/mL (≈ 0.874 µM) | 0.39 µg/mL (≈ 0.874 µM) | 0.78 µg/mL (≈ 1.75 µM) | 48.4 µM | 163 µM | 7.5 µM |
| O=C(c1cc(Br)c(O)c(Br)c1)c1nccc2c1[nH]c1ccccc12 [EUDISTOMIN Y5] | – | > 100 µg/mL | > 100 µg/mL | > 100 µg/mL | > 100 µg/mL | 3.12 µg/mL (≈ 7.01 µM) | 100 µg/mL (≈ 224 µM) | 6.25 µg/mL (≈ 14 µM) | 1.56 µg/mL (≈ 3.5 µM) | 0.78 µg/mL (≈ 1.75 µM) | 3.12 µg/mL (≈ 7.01 µM) | 85.4 µM | 146 µM | 19.8 µM |
| O=C(c1cc(Br)c(O)c(Br)c1)c1nccc2c1[nH]c1ccc(Br)cc12 [EUDISTOMIN Y6] | – | > 100 µg/mL | > 100 µg/mL | > 100 µg/mL | > 100 µg/mL | 1.56 µg/mL (≈ 2.97 µM) | 50 µg/mL (≈ 95.2 µM) | 1.56 µg/mL (≈ 2.97 µM) | 0.78 µg/mL (≈ 1.49 µM) | 0.39 µg/mL (≈ 0.743 µM) | 1.56 µg/mL (≈ 2.97 µM) | 60 µM | > 190 µM | 10.1 µM |
| O=C(c1cc(Br)c(O)c(Br)c1)c1nccc2c1[nH]c1cc(Br)ccc12 [EUDISTOMIN Y7] | – | > 100 µg/mL | > 100 µg/mL | > 100 µg/mL | > 100 µg/mL | 1.56 µg/mL (≈ 2.97 µM) | 50 µg/mL (≈ 95.2 µM) | 3.12 µg/mL (≈ 5.95 µM) | 0.78 µg/mL (≈ 1.49 µM) | 0.78 µg/mL (≈ 1.49 µM) | 0.78 µg/mL (≈ 1.49 µM) | 59 µM | > 190 µM | 11.3 µM |
| Oc1ccc(C(O)c2nccc3c2[nH]c2ccccc23)cc1 (stereo not given) [EUDISTOMIN Y8] | 68.9 µM | > 100 µg/mL | > 100 µg/mL | > 100 µg/mL | > 100 µg/mL | 100 µg/mL (≈ 344 µM) | > 100 µg/mL | 100 µg/mL (≈ 344 µM) | > 100 µg/mL | > 100 µg/mL | 100 µg/mL (≈ 344 µM) | > 344 µM | > 344 µM | > 344 µM |
| Oc1ccc(C(O)c2nccc3c2[nH]c2ccc(Br)cc23)cc1Br (stereo not given) [EUDISTOMIN Y9] | – | > 100 µg/mL | > 100 µg/mL | > 100 µg/mL | > 100 µg/mL | > 100 µg/mL | > 100 µg/mL | 6.25 µg/mL (≈ 13.9 µM) | > 100 µg/mL | > 100 µg/mL | > 100 µg/mL | 17.9 µM | > 223 µM | 33.3 µM |
| Oc1c(Br)cc(C(O)c2nccc3c2[nH]c2ccccc23)cc1Br (stereo not given) [EUDISTOMIN Y10] | – | > 100 µg/mL | > 100 µg/mL | > 100 µg/mL | > 100 µg/mL | 12.5 µg/mL (≈ 27.9 µM) | > 100 µg/mL | 25 µg/mL (≈ 55.8 µM) | 12.5 µg/mL (≈ 27.9 µM) | 12.5 µg/mL (≈ 27.9 µM) | 25 µg/mL (≈ 55.8 µM) | > 223 µM | > 223 µM | 122 µM |
| Oc1c(Br)cc(C(O)c2nccc3c2[nH]c2ccc(Br)cc23)cc1Br (stereo not given) [EUDISTOMIN Y11] | – | > 100 µg/mL | > 100 µg/mL | > 100 µg/mL | > 100 µg/mL | 3.12 µg/mL (≈ 5.93 µM) | 100 µg/mL (≈ 190 µM) | 6.25 µg/mL (≈ 11.9 µM) | 3.12 µg/mL (≈ 5.93 µM) | 3.12 µg/mL (≈ 5.93 µM) | 3.12 µg/mL (≈ 5.93 µM) | > 190 µM | > 190 µM | 32.8 µM |
| Cc1ccc(S(=O)(=O)Oc2ccc(C(O)c3nccc4c3[nH]c3ccc(Br)cc34)cc2Br)cc1 (stereo not given) [EUDISTOMIN Y12] | > 166 µM | > 100 µg/mL | > 100 µg/mL | > 100 µg/mL | > 100 µg/mL | > 100 µg/mL | > 100 µg/mL | > 100 µg/mL | > 100 µg/mL | > 100 µg/mL | > 100 µg/mL | 63.3 µM | > 166 µM | – |
| OC(c1ccccc1)c1nccc2c1[nH]c1ccc(Br)cc12 (stereo not given) [EUDISTOMIN Y13] | > 283 µM | > 100 µg/mL | > 100 µg/mL | > 100 µg/mL | > 100 µg/mL | 100 µg/mL (≈ 283 µM) | > 100 µg/mL | > 100 µg/mL | > 100 µg/mL | > 100 µg/mL | 100 µg/mL (≈ 283 µM) | 49 µM | > 283 µM | – |
| C[C@@H]1O[C@@H](O[C@H]2C[C@@H](O)[C@]3(CO)[C@H]4[C@H](O)C[C@]5(C)[C@@H](C6=CC(=O)OC6)CC[C@]5(O)[C@@H]4CC[C@]3(O)C2)[C@H](O)[C@H](O)[C@H]1O [OUABAIN] | – | – | – | – | – | – | – | – | – | – | – | – | – | 6.3 µM |
